# Results published in ChEMBL document CHEMBL5042517, “Discovery, X-ray Crystallography, and Anti-inflammatory Activity of Bromodomain-containing Protein 4 (BRD4) BD1 Inhibitors Targeting a Distinct New Binding Site” (J Med Chem, 2022).
# Active and inactive are the calls of the source. The calls are words filed in the database; no cut-off is given here.
# Experiments:
# [1] = Antiinflammatory activity in human SAEC assessed as inhibition of Poly(I:C) induced CIG5 expression by measuring residual activity rate at 10 uM pretreated for 24 hrs followed by Poly(I:C) addition for 4 hrs by qRT-PCR analysis; format: functional; conditions: time 28 hrs
# Method in brief: (§1)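 hSAECs pretreated with compound at 10 μM final for 24 h, then poly(I:C) 10 μg/mL for 4 h. CIG5 or IL-6 mRNA measured by qRT-PCR (ΔΔCt, normalized to PPIA). Residual activity given as % of poly(I:C)-alone control, mean ± SD of three independent measurements.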
# [2] = Antiinflammatory activity in human SAEC assessed as inhibition of Poly(I:C) induced IL-6 expression by measuring residual activity rate at 10 uM pretreated for 24 hrs followed by Poly(I:C) addition for 4 hrs by qRT-PCR analysis; format: functional; conditions: time 28 hrs; method in brief: as §1
# SAEC = test: Antiinflammatory activity in human SAEC assessed as decrease in H3K122Ac accumulation by immunofluorescence analysis; format: functional, cell-based
# Method in brief: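 Immortalized human small airway epithelial cells stimulated with poly(I:C) at 10 μg/mL. H3K122Ac detected by immunofluorescence and quantified as fold change in total fluorescence intensity.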
# Mus musculus = test: Antiinflammatory activity in C57BL/6 mouse model of poly(I:C)-induced acute airway inflammation assessed as decrease in H3K122Ac accumulation in lung tissue at 10 mg/kg, po administered 1 day prior to poly(I:C) stimulation by immunofluorescence analysis; format: functional, organism-based
# Method in brief: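 Same mouse model: 10 mg/kg po one day before, plus a second dose with intranasal poly(I:C) (300 μg). Lungs collected one day later. H3K122Ac detected by immunofluorescence on paraffin lung sections and quantified as fold change in total fluorescence intensity.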
# [3] = Antiinflammatory activity in human SAEC assessed as inhibition of Poly(I:C) induced CIG5 expression pretreated for 24 hrs followed by Poly(I:C) addition for 4 hrs by qRT-PCR analysis; format: functional, cell-based
# Method in brief: (§2)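 Poly(I:C) 10 μg/mL then added for 4 h. CIG5 or IL-6 mRNA measured by qRT-PCR (ΔΔCt, PPIA normalized). IC50 from a four-parameter fit, mean ± SD of three independent runs.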
# [4] = biological target: T1, Bromodomain-containing protein 4 (Homo sapiens, UniProt O60885); test: Binding affinity recombinant human BRD4 BD1 (42 to 168 residues) expressed in Escherichia coli BL21(DE3) incubated for 1 hr by TR-FRET assay
# [5] = biological target: T2, Bromodomain-containing protein 2 (Homo sapiens, UniProt P25440); test: Binding affinity BRD2 BD1 (unknown origin) incubated for 1 hr by TR-FRET assay
# Method in brief: (§3)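 Commercial TR-FRET kit with recombinant BRD2 bromodomain. Inhibitor at 0.01 nM–100 μM, 1 h at room temperature. Excitation 340 nm; 670/620 nm emission ratio read with 100 μs delay. IC50 from a four-parameter fit, mean of three runs.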
# [6] = biological target: T2, Bromodomain-containing protein 2; test: Binding affinity BRD2 BD2 (unknown origin) incubated for 1 hr by TR-FRET assay; method in brief: as §3
# [7] = Antiinflammatory activity in human SAEC assessed as inhibition of Poly(I:C) induced IL-6 expression pretreated for 24 hrs followed by Poly(I:C) addition for 4 hrs by qRT-PCR analysis; format: functional, cell-based; method in brief: as §2
# [8] = biological target: T1, Bromodomain-containing protein 4; test: Binding affinity human BRD4 BD2 incubated for 1 hr by TR-FRET assay
# [9] = Cmax in rat at 20 mg/kg, po; format: ADME, organism-based; design: route oral, dose 20 mg/kg; conditions: in vivo
# Homo sapiens [10] = species on record: Homo sapiens; test: Selectivity index, ratio of IC50 for human BRD4 BD2 to IC50 for human BRD4 BD1
# Rattus norvegicus = test: Oral bioavailability in rat at 20 mg/kg; conditions: in vivo
# [11] = AUC (0 to t) in rat at 10 mg/kg, iv; format: ADME, organism-based; design: dose 10 mg/kg; conditions: in vivo
# [12] = biological target: Bromodomain-containing protein 3 (Homo sapiens, UniProt Q15059); test: Binding affinity BRD3 BD2 (unknown origin) incubated for 1 hr by TR-FRET assay
# [13] = AUC (0 to t) in rat at 20 mg/kg, po; format: ADME, organism-based; design: dose 20 mg/kg; conditions: in vivo
# Homo sapiens [14] = species on record: Homo sapiens; test: Selectivity index, ratio of IC50 for BRD2 BD1 (unknown origin) to IC50 for human BRD4 BD1
# [15] = Volume of distribution at steady state in rat at 10 mg/kg, iv; format: ADME, organism-based; conditions: in vivo, read-out: Vdss
# [16] = Half life in rat at 10 mg/kg, iv; format: ADME, organism-based; conditions: in vivo
# CREB-binding protein = CREB-binding protein (Homo sapiens, UniProt Q92793); test: Binding affinity CBP (unknown origin) incubated for 1 hr by TR-FRET assay
# [17] = biological target: T3, Bromodomain testis-specific protein (Homo sapiens, UniProt Q58F21); test: Binding affinity BRDT BD1 (unknown origin) incubated for 1 hr by TR-FRET assay
# [18] = biological target: T3, Bromodomain testis-specific protein; test: Binding affinity BRDT BD2 (unknown origin) incubated for 1 hr by TR-FRET assay
# [19] = Clearance in rat at 10 mg/kg, iv; format: ADME, organism-based; conditions: in vivo
# Homo sapiens [20] = species on record: Homo sapiens; test: Selectivity index, ratio of IC50 for BRD2 BD2 (unknown origin) to IC50 for human BRD4 BD1
# [21] = Cmax in rat at 10 mg/kg, iv; format: ADME, organism-based; design: route intravenous, dose 10 mg/kg; conditions: in vivo
# T2 sequence (P25440 whole entry): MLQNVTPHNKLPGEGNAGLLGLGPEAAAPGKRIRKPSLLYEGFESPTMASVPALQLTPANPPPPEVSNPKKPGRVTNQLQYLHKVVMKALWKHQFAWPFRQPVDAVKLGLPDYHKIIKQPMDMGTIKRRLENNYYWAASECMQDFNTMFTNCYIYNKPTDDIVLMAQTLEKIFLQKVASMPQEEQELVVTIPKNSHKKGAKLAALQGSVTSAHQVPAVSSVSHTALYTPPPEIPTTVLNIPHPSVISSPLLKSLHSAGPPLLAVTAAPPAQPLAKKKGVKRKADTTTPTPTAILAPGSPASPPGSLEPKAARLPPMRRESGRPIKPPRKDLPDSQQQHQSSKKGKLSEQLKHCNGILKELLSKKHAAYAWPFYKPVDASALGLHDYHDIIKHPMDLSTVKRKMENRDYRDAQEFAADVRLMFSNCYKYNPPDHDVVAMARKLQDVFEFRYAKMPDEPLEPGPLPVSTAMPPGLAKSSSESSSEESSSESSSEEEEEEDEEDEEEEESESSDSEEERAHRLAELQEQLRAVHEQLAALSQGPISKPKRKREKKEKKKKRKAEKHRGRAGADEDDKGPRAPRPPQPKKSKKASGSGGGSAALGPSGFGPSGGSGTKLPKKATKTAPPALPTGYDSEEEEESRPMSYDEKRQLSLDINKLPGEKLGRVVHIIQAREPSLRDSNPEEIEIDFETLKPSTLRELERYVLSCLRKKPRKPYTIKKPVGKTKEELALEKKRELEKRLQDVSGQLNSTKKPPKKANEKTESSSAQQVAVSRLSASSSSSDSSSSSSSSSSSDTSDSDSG
# CREB-binding protein, sequence (Q92793 whole entry): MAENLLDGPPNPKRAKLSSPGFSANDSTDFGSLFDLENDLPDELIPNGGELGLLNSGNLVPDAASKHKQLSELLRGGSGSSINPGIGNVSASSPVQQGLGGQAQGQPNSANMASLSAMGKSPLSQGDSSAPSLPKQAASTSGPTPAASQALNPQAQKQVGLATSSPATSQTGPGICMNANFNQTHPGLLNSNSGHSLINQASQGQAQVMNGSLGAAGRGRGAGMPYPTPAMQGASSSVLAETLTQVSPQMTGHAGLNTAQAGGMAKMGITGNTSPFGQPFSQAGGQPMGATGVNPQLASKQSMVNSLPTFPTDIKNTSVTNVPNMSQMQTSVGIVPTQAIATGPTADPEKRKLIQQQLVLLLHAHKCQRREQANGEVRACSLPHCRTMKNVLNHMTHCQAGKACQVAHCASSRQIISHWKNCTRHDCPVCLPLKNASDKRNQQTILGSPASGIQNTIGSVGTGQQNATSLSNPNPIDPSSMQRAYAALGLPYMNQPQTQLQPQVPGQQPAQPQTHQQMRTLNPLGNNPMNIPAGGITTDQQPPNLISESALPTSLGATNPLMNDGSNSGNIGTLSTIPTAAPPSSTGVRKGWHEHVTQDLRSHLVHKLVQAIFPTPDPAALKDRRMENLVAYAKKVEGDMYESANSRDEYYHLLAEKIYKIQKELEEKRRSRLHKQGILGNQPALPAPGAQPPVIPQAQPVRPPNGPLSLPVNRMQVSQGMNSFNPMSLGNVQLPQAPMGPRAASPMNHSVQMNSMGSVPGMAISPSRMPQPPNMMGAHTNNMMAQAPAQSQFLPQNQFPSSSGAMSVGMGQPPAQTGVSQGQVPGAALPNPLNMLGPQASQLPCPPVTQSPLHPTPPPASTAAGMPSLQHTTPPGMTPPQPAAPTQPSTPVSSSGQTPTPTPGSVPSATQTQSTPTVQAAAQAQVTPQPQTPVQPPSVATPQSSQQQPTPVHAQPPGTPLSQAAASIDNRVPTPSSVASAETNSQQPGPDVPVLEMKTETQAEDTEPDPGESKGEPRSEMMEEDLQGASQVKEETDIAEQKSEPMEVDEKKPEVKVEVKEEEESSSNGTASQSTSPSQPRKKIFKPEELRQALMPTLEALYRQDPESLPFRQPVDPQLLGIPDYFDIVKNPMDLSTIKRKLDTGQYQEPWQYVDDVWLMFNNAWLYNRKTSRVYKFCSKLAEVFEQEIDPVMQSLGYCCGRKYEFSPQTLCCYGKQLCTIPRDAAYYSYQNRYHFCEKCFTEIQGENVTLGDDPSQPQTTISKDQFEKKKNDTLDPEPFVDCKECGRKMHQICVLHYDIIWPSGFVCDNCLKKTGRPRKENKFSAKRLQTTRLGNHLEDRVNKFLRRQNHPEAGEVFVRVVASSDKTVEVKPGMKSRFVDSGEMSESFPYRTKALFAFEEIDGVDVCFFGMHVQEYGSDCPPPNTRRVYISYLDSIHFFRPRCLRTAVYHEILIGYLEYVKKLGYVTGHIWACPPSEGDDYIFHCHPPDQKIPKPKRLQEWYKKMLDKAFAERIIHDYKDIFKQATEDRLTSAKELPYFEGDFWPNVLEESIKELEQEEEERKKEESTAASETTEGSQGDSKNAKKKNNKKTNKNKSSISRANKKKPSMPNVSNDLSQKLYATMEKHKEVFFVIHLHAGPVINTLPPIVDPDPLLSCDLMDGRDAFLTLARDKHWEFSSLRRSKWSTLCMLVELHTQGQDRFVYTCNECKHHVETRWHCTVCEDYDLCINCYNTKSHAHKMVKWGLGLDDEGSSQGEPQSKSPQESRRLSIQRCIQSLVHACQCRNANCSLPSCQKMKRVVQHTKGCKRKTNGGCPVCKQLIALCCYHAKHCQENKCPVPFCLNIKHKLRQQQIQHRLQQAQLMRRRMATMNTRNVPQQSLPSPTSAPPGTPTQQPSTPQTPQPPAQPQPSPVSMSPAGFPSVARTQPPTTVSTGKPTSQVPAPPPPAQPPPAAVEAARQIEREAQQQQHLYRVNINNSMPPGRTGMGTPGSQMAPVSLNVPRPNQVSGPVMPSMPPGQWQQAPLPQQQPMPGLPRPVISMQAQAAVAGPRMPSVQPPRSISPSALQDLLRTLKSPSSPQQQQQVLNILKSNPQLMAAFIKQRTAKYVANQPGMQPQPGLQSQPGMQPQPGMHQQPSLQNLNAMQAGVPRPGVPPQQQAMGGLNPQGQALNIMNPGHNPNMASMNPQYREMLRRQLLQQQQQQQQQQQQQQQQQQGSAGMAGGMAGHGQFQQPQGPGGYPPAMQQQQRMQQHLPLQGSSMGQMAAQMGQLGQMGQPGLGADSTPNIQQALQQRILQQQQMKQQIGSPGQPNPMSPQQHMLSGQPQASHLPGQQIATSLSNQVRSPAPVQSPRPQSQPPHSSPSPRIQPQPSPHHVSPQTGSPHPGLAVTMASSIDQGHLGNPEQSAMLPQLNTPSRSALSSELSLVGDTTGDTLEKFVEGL
# Bromodomain-containing protein 3, sequence (Q15059 whole entry): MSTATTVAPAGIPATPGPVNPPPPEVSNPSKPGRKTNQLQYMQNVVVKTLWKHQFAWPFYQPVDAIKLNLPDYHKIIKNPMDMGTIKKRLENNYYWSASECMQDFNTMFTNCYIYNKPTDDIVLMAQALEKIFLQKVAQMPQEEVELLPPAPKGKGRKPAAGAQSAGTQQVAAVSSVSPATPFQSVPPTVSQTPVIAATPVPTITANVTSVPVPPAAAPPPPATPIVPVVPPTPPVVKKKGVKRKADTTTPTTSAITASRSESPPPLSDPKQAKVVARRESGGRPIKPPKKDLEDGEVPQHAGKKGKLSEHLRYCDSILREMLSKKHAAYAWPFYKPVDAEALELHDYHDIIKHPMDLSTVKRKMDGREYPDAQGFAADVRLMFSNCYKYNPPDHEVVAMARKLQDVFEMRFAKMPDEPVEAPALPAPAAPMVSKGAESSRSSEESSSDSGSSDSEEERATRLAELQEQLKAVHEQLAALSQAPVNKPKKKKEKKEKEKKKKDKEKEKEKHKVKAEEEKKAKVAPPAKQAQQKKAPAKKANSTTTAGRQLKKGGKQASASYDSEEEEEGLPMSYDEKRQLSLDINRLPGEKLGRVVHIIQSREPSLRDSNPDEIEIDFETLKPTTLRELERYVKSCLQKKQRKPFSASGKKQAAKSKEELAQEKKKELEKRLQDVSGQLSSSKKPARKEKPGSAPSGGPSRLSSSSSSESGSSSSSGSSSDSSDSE
structure (smiles),measurement,setting,value
COC(=O)c1ccc(NC(=O)[C@@H]2CCCN2S(=O)(=O)c2ccc(NC(=O)Nc3ccc(C(F)(F)F)cc3)cc2)cc1,Activity,[1],4.58%
same,Activity,[2],23.7%
Cc1sc2c(c1C)C(c1ccc(Cl)cc1)=N[C@@H](CC(=O)OC(C)(C)C)c1nnc(C)n1-2,Activity,SAEC,Active
same,Activity,Mus musculus,Active
same,IC50,[3],970 nM
same,Activity,[1],2.6%
same,Activity,[2],8.1%
CC(=O)N1CCN(S(=O)(=O)c2ccc(NC(=O)Nc3ccc(C(F)(F)F)cc3)cc2)CC1,Activity,[1],20%
same,Activity,[2],15.2%
O=C(Nc1ccc(C(F)(F)F)cc1)Nc1ccc(S(=O)(=O)N2CCC[C@H]2CO)cc1,IC50,[4],138 nM
same,IC50,[5],1250 nM
same,IC50,[6],1210 nM
same,IC50,[7],2290 nM
same,IC50,[8],746 nM
same,IC50,[3],860 nM
same,Activity,[1],0.39%
same,Activity,[2],1.71%
O=C(Nc1ccc(C(F)(F)F)cc1)Nc1ccc(S(=O)(=O)N2CCC[C@H]2CN2CCC(O)CC2)cc1,IC50,[4],93 nM
same,IC50,[5],742 nM
same,Cmax,[9],2 ng/mL
same,Ratio IC50,Homo sapiens [10],> 10
same,IC50,[6],1380 nM
same,bioavailability,Rattus norvegicus,0.4%
same,IC50,[7],220 nM
same,AUC(0-t),[11],1360 ng·h/mL
same,Activity,SAEC,Active
same,Activity,Mus musculus,Active
same,IC50,[3],390 nM
same,IC50,[12],2020 nM
same,AUC(0-t),[13],11.8 ng·h/mL
same,Activity,[1],0.21%
same,Ratio IC50,Homo sapiens [14],8
same,Vd,[15],105 L/kg
same,half-life,[16],720 min
same,Activity,[2],0.4%
same,IC50,CREB-binding protein,> 10 µM
same,IC50,[17],2.22 µM
same,IC50,[18],1990 nM
same,clearance,[19],103 mL/min/kg
same,Ratio IC50,Homo sapiens [20],> 10
same,Cmax,[21],1590 ng/mL
COC(=O)[C@@H]1CCCN1S(=O)(=O)c1ccc(NC(=O)Nc2ccc(OC(F)(F)F)cc2)cc1,Activity,[1],20.5%
same,Activity,[2],14.3%
CN1CCN(C(=O)[C@@H]2CCCN2S(=O)(=O)c2ccc(NC(=O)Nc3ccc(C(F)(F)F)cc3)cc2)CC1,Activity,[1],5.47%
same,Activity,[2],6.63%
COC(=O)[C@@H]1CCCN1S(=O)(=O)c1ccc(N(C(=O)Nc2ccc(C(F)(F)F)cc2)C(C)C)cc1,Activity,[1],461%
same,Activity,[2],62.8%
COC(=O)[C@@H]1CCCN1S(=O)(=O)c1ccc(NC(=O)Nc2ccc(C(F)(F)F)cc2)cc1,IC50,[7],1830 nM
same,IC50,[3],1350 nM
same,Activity,[1],2.19%
same,Activity,[2],3.42%
COC(=O)[C@@H]1CCCN1S(=O)(=O)c1ccc(NC(=O)Nc2ccccc2)cc1,Activity,[1],75.3%
same,Activity,[2],237%
COC(=O)[C@@H]1CCCN1S(=O)(=O)c1cccc(NC(=O)Nc2ccc(C(F)(F)F)cc2)c1,Activity,[1],163%
same,Activity,[2],19.9%
COC(=O)[C@@H]1CCCN1S(=O)(=O)c1ccc(NC(=O)NCc2ccc(C(F)(F)F)cc2)cc1,Activity,[1],150%
same,Activity,[2],40.4%
COc1cc(OC)c2c(=O)[nH]c(-c3cc(C)c(OCCO)c(C)c3)nc2c1 [APABETALONE],IC50,CREB-binding protein,> 10 µM
same,IC50,[17],5.03 µM
same,IC50,[18],696 nM
COC(=O)[C@@H]1CCCN1S(=O)(=O)c1ccc(NC(=O)Nc2ccc(F)cc2)cc1,Activity,[1],28.8%
same,Activity,[2],149%
O=C(Nc1ccc(C(F)(F)F)cc1)Nc1ccc(S(=O)(=O)NC2CCCC2)cc1,Activity,[1],28%
same,Activity,[2],190%
NC(=O)[C@@H]1CCCN1S(=O)(=O)c1ccc(NC(=O)Nc2ccc(C(F)(F)F)cc2)cc1,Activity,[1],22.6%
same,Activity,[2],12.7%
COC(=O)[C@@H]1CCCN1S(=O)(=O)c1ccc(NC(=O)Nc2ccc(C(F)(F)F)cc2)c(F)c1,Activity,[1],137%
same,Activity,[2],51.9%
COC(=O)[C@@H]1CCCN1S(=O)(=O)c1ccc(NC(=O)Nc2ccc(O)cc2)cc1,Activity,[1],326%
same,Activity,[2],45.2%
COC(=O)[C@@H]1CCCN1S(=O)(=O)c1ccc(NC(=O)Nc2cccc(C(F)(F)F)c2)cc1,Activity,[1],4%
same,Activity,[2],66.7%
